Compound activity (PubChem)
FXIa inh – inhibitors of human coagulation factor XIa; P03951; purified FXIa, Boc-Glu-Ala-Arg-AMC fluorogenic substrate; inhibition, % at 5 µM; 220,000 compounds, 0.14% hits;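 active = inhibition of at least 40%; inactive = inhibition below 40%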;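 also: fluorescence of freed AMC excited at 355 nm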
Furin inhibitor – inhibitors of human furin. 220,000 compounds, 0.061% hits. purified furin, fluorogenic substrate cleavage. P09958. inhibition, % at 20 µM or 30 µM; in the data active = inhibition above about 25%
FXIIa inh – blocks human coagulation factor XIIa protease activity; P00748; purified FXIIa, Boc-QGR-AMC fluorogenic substrate, 2 h; inhibition, % at 5 µM; 220,000 compounds, 0.3% hits; AID 800; in the data active = inhibition above about 40%
Target sequence (P00748 20-372 limits assumed): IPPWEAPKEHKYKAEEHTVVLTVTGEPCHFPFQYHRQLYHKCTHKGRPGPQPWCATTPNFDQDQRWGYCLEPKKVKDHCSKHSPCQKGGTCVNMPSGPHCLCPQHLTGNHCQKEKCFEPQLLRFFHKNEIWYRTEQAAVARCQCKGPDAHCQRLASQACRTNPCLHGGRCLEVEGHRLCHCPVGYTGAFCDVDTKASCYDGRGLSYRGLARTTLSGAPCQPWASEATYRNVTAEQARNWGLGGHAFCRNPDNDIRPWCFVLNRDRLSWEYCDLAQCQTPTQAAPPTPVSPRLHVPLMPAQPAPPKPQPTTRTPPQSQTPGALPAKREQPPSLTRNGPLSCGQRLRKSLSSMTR
Target sequence (P00748 373-615 limits assumed): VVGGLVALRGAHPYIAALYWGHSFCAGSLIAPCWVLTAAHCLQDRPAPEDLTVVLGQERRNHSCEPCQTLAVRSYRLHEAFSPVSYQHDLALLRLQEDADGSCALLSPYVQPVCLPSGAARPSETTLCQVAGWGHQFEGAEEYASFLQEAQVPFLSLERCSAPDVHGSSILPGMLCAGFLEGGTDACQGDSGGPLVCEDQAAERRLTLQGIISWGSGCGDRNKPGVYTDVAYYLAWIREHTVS
Thrombin inh – blocks human thrombin protease activity; 220,000 compounds, 0.26% hits; inhibition, % at 5 µM; alpha-thrombin, Boc-VPR-AMC fluorogenic substrate cleavage; P00734;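 active = inhibition at or above 40%; inactive = inhibition below 40%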
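Test system: human alpha-thrombin; medium: pH 7.5 Tris-saline with Tween 20; times: reaction at room temperature; signal: AMC fluorescence at 355 nm excitation and 460 nm emission; also added: Boc-VPR-AMC substrate, 15 µM final; dosing: one concentration per compound, 5 µM, with 0.2% DMSO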
KLK5 inh – blocks human kallikrein 5 protease activity; recombinant hK5, fluorogenic AMC substrate cleavage; 210,000 compounds, 0.59% hits; AID 873; inhibition, % at 5 µM; Q9Y337;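 active = inhibition of 40% or more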
Numbers stand for hits. Shown are actives, neighbours in structure and some others; about 1.1% of the full set was active somewhere.

For CCCCN1C(=O)NC(=O)C2(Cc3c(nc4ccccn4c3=O)N3CCc4ccccc4C32)C1=O (stereo not given) the results were FXIa inh inactive, Furin inhibitor inactive, FXIIa inh inactive, Thrombin inh 45 and KLK5 inh inactive.
Screening CN1CCc2nc(SCc3cccc(Br)c3)c(C#N)cc2C1 returned FXIa inh inactive, Furin inhibitor inactive, FXIIa inh inactive, Thrombin inh inactive and KLK5 inh inactive.
`C=CCn1c(O)c(/C=N/NC(=O)c2ccncc2)c(=O)[nH]c1=O` gave FXIa inh inactive, Furin inhibitor 36, FXIIa inh inactive, Thrombin inh inactive and KLK5 inh inactive.
Cc1ccc2c(c1)C1CN(C)CCC1N2C(=O)c1cn(-c2ccccc2)nc1-c1ccccc1 (stereo not given) was read as FXIa inh inactive, Furin inhibitor inactive, FXIIa inh inactive, Thrombin inh 80 and KLK5 inh inactive.
Screening O=C1NC(=O)C(Cc2cccs2)C(=O)N1 returned FXIa inh inactive, Furin inhibitor inactive, FXIIa inh inactive, Thrombin inh inactive and KLK5 inh 78.
`CCCCN1CCC(O)(c2ccccc2)C(C(=O)c2ccccc2)C1` (stereo not given) gave FXIa inh inactive, Furin inhibitor 34, FXIIa inh inactive, Thrombin inh inactive and KLK5 inh inactive.
For CC(=NCCCn1ccnc1)c1c(O)n(C2CCCCC2)c(=O)[nH]c1=O the results were FXIa inh inactive, Furin inhibitor inactive, FXIIa inh inactive, Thrombin inh inactive and KLK5 inh inactive.
For Cc1cc(N2CCCC2)ccc1C=C(C#N)C#N the results were FXIa inh inactive, Furin inhibitor inactive, FXIIa inh inactive, Thrombin inh inactive and KLK5 inh 48.
Screening CC(C)NC(=O)Cn1cc(C(=O)c2ccccc2F)c2ccccc21 returned FXIa inh inactive, Furin inhibitor inactive, FXIIa inh inactive, Thrombin inh inactive and KLK5 inh inactive.
CC[C@]12C=CCN3CCC4(c5cc(Br)c(OC)cc5N(C)C4[C@@](O)(C(=O)OC)[C@@H]1OC(C)=O)C32 (stereo not given in full) was read as FXIa inh inactive, Furin inhibitor inactive, FXIIa inh inactive, Thrombin inh inactive and KLK5 inh 43.
Cc1nnc(SCc2nc3ccccc3c(=O)n2-c2ccccc2Cl)n1N was read as FXIa inh inactive, Furin inhibitor 26, FXIIa inh inactive, Thrombin inh inactive and KLK5 inh inactive.
For O=P(C(c1c[nH]c2ccccc12)N1CCOCC1)(N1CCOCC1)N1CCOCC1 (stereo not given) the results were FXIa inh inactive, Furin inhibitor inactive, FXIIa inh inactive, Thrombin inh inactive and KLK5 inh 43.
`COCCCn1c(-c2ccc(OC)cc2)cc(C(=O)NC2CCCCCCC2)c1C` gave FXIa inh inactive, Furin inhibitor inactive, FXIIa inh inactive, Thrombin inh inactive and KLK5 inh inactive.
`O=C1NC(=O)N(Cc2ccccc2Cl)C(=O)/C1=C/c1cccs1` gave FXIa inh inactive, Furin inhibitor inactive, FXIIa inh inactive, Thrombin inh inactive and KLK5 inh 50.
Screening CN1CC2([N+](=O)[O-])CC=C(Cl)C([N+](=O)[O-])(C1)C2 (stereo not given) returned FXIa inh inactive, Furin inhibitor inactive, FXIIa inh inactive, Thrombin inh inactive and KLK5 inh inactive.
`C1CC2NCCC3NCCC(N1)N32` (stereo not given) gave FXIa inh inactive, Furin inhibitor inactive, FXIIa inh inactive, Thrombin inh inactive and KLK5 inh inactive.
CCc1nc2ccccc2c(=O)n1-c1ccccc1[N+](=O)[O-] was read as FXIa inh inactive, Furin inhibitor inactive, FXIIa inh inactive, Thrombin inh inactive and KLK5 inh inactive.
CN(C(=O)Oc1ccc(Cl)c2cccnc12)c1ccccc1 was read as FXIa inh inactive, Furin inhibitor inactive, FXIIa inh inactive, Thrombin inh inactive and KLK5 inh inactive.
CCN1C(=O)/C(=C/c2ccc3c(c2)CCN3CCCCl)C(=O)NC1=S was read as FXIa inh inactive, Furin inhibitor inactive, FXIIa inh inactive, Thrombin inh inactive and KLK5 inh inactive.
`CCc1c(C)nc(N)nc1N1N=C1SCC(=O)OC` gave FXIa inh inactive, Furin inhibitor inactive, FXIIa inh inactive, Thrombin inh inactive and KLK5 inh inactive.
